The values below come from PubChem BioAssay.

Test [1] can be described thus: reduced viability of SK-BR-3 breast cancer cells – cell-based, 24 h, human, pilot screen (AID 572;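 active means viability at or below 10% of carrier control in both of two separate runs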;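 further: compound exposure lasted between 18 and 24 h rather than exactly 24 h; 100% = carrier-treated control wells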). Conditions: SK-BR-3 viability, CellTiter-Glo luminescence, at 10 µM, stronger effect = lower value.
Test [2] is described as follows: HUVEC growth inhibition – cell-based, human, primary screen (AID 575;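 active means viability at or below 30% in both replicate assays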;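 further: 100% = median of untreated cell wells with 0.1% DMSO on each plate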). As to conditions: HUVEC proliferation, CellTiter-Glo luminescence, 72 h; at 10 µM; stronger effect = lower value. In short, it runs like this: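 Timing: 72 h treatment at 37 °C; material: HUVEC primary cells; technique: CellTiter-Glo luminescence measuring cellular ATP; controls: vehicle and MePR control wells; measure: percent of median DMSO-control luminescence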

Test [3] in a line: H69AR cell proliferation blockers – human, duplicate replicates, primary screen (AID 580).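 Further: 100% = mean luminescence of untreated wells and 0% = no signal.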 As to conditions: H69AR lung tumor cells viability, ATP luminescence, 72 h; at 10 µM; stronger effect = lower value.
The nature of test [4]: MRP1 drug-resistance reversers in H69AR cells – cell-based, doxorubicin co-treatment, pilot screen (AID 601;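 active means viability loss from added drug above about 55%, and viability with drug at most 40%, in both replicates, limit read from the data, passing the limit was not always enough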). As to conditions: CellTiter-Glo, 72 h, at 10 µM; for differential viability (reversal): stronger effect = higher value. (In general: Cellular ATP, detected with luciferase, serves as a proxy for viable cell number.)
Test [5] is described as follows: yeast transport mutant growth inhibition pilot in 384-well plates, post-Golgi transport modulator project (AID 636; in the data active means inhibition above about 31%). Conditions: absorbance 615 nm, about 18 h, stronger effect = higher value.
The nature of test [6]: growth suppression of yeast trafficking mutant, preliminary HTS, modulators of trafficking downstream of Golgi apparatus project, 1536-format plate, OD 615 nm (AID 637; in the data active means inhibition above about 30%). As to conditions: yeast transport mutant growth, absorbance 615 nm, 18 h; stronger effect = higher value.
Setting [7] is: H69AR cells + 2 uM doxorubicin, measured here: viability with 2 uM doxorubicin, stronger effect = lower value.
[8] abbreviates: H69AR cells, compound alone cytotoxicity.

The source made the active and inactive calls.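 How the source made its calls, unless noted: active means viability at or under a set limit in both replicates, limit being median viability minus 3 SD (cut at about 48% in these data, passing the limit was not always enough); inconclusive means at or under the limit in just one replicate; inactive means at or above the limit in both replicates.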

The term viability denotes a read-out of living cells in per cent, often relative to untreated cells. By inhibition is commonly meant the change of the read-out against control, counted positive when it falls. With `CCN(CC)c1ccc(C(=O)n2cnc3ccccc32)cc1`, the viability is 111% (inactive) in test [1]; 61.5% (inactive) in test [2]; 15.1% (active) in test [3]; 68.8% in test [4] (setting [7]); 15.1% in test [4] (setting [8]). Besides, the differential viability (reversal) in test [4] (H69AR cells + 2 uM doxorubicin) was -53.7% (inactive). Besides, the values for the inhibition in test [5] and in test [6] were -3.33% (inactive) and -2% (inactive), respectively.
On to `Cc1cccc(N2C(=O)CC(N(C(=O)c3ccco3)c3cccc(C)c3)C2=O)c1` (stereo unspecified), for which the viability in test [1] was 104% (inactive); in test [2], 98.8% (inactive); in test [3], 98.5% (inactive); in test [4] (setting [7]) it was 102%; in test [4] (setting [8]) it was 98.5%. Further, the differential viability (reversal) in test [4] (H69AR cells + 2 uM doxorubicin) was -3.33% (inactive). Also, the figures for the inhibition in test [5] and in test [6] were 0% (inactive) and 6.13% (inactive), respectively.
`Cc1ccc(N(CC(O)CN2CCCC2)S(=O)(=O)c2ccc(C)cc2)cc1` (stereo unspecified): the viability in test [1] was 132% (inactive); in test [2], 103% (inactive); in test [3] it was 86.9% (inactive); in test [4] (setting [7]), 88.2%; in test [4] (setting [8]), 86.9%. Besides, in test [4] (H69AR cells + 2 uM doxorubicin), the differential viability (reversal) was -1.29% (inactive). Besides, the inhibition in test [5] was -5.21% (inactive); in test [6], -1.94% (inactive).
For `Cc1cccc(NC(=O)c2cc(NC(=O)c3ccco3)ccc2Cl)n1`, the viability in test [1] is 101% (inactive); in test [2] it was 77.2% (inactive); in test [3], 95.4% (inactive); in test [4] (setting [7]) it was 95.3%; in test [4] (setting [8]), 95.4%. Further, in test [4] (H69AR cells + 2 uM doxorubicin), the differential viability (reversal) was 0.16% (inactive). Further, the inhibition was -1.56% (inactive) in test [5] and 7.21% (inactive) in test [6].
As for `CCOc1ccc(NC(=O)COC(=O)Cn2cnnn2)cc1OCC`, the viability in test [1] is 86% (inactive); in test [2] it was 106% (inactive); in test [3], 107% (inactive); in test [4] (setting [7]), 108%; in test [4] (setting [8]), 107%. Further, in test [4] (H69AR cells + 2 uM doxorubicin), the differential viability (reversal) is -0.92% (inactive). Besides, the inhibition in test [5] is 1.23% (inactive); in test [6] it was -0.36% (inactive).
Regarding `Cc1nn(-c2ccc(F)cc2)c2sc(C(=O)N3CCCCCC3)cc12`, the viability in test [1] is 93% (inactive); in test [2], 92% (inactive); in test [3] it was 78.8% (inactive); in test [4] (setting [7]), 92.8%; in test [4] (setting [8]), 78.8%. In addition, the differential viability (reversal) in test [4] (H69AR cells + 2 uM doxorubicin) was -14% (inactive). Further, the inhibition was -2.7% (inactive) in test [5] and 12.2% (inactive) in test [6].
Consider `COc1ccccc1-n1cnc2cc(NS(=O)(=O)c3ccccc3)ccc21`, for which the viability in test [1] is 62% (inactive); in test [2], 101% (inactive); in test [3] it was 87.1% (inactive); in test [4] (setting [7]), 87.8%; in test [4] (setting [8]), 87.1%. Besides, the differential viability (reversal) in test [4] (H69AR cells + 2 uM doxorubicin) was -0.69% (inactive). In addition, the values for the inhibition in test [5] and in test [6] were -3.15% (inactive) and -6.55% (inactive), respectively.
For the compound `COC(=O)c1[nH]c(C)c(/C(O)=C2\C(=O)C(=O)N(CCN3CCOCC3)C2c2cccs2)c1C` (stereo unspecified), the viability was 105% (inactive) in test [1]; 76.5% (inactive) in test [2]; 17.3% (active) in test [3]; 71.8% in test [4] (setting [7]); 17.3% in test [4] (setting [8]). Also, the differential viability (reversal) in test [4] (H69AR cells + 2 uM doxorubicin) is -54.5% (inactive). The results for the inhibition in test [5] and in test [6] were -2.3% (inactive) and 13.1% (inactive), respectively.
With `COc1cccc(S(=O)(=O)Nc2ccc(C(=O)N3CCN(C(=O)c4ccco4)CC3)cc2)c1`, the viability is 85% (inactive) in test [1]; 104% (inactive) in test [2]; 86.3% (inactive) in test [3]; 71.5% in test [4] (setting [7]); 86.3% in test [4] (setting [8]). Besides, in test [4] (H69AR cells + 2 uM doxorubicin), the differential viability (reversal) was 14.7% (inactive). Moreover, the inhibition in test [5] is -2.19% (inactive); in test [6], -0.97% (inactive).
`[O-][n+]1onc2c1CCc1nnc(-c3ccccc3)cc1-2`: the viability is 93.5% (inactive) in test [1]; 113% (inactive) in test [2]; 76.2% (inactive) in test [3]; 32.6% in test [4] (setting [7]); 76.2% in test [4] (setting [8]). The differential viability (reversal) in test [4] (H69AR cells + 2 uM doxorubicin) was 43.7% (inactive). The inhibition in test [5] is -1.18% (inactive); in test [6] it was 8.03% (inactive).
Take `COC(=O)CSc1nnc(-c2ccc(OC)cc2OC)o1`: the viability was 77% (inactive) in test [1]; 93.1% (inactive) in test [2]; 109% (inactive) in test [3]; 92.8% in test [4] (setting [7]); 109% in test [4] (setting [8]). For the same compound, the differential viability (reversal) in test [4] (H69AR cells + 2 uM doxorubicin) was 16.5% (inactive). Further, the inhibition in test [5] is -2.67% (inactive); in test [6] it was -5.64% (inactive).
For `COc1ccc(NC(=O)CSc2ccccn2)cc1OC`, the viability in test [1] was 87% (inactive); in test [2], 97.3% (inactive); in test [3], 95.1% (inactive); in test [4] (setting [7]), 74.9%; in test [4] (setting [8]), 95.1%. In addition, the differential viability (reversal) in test [4] (H69AR cells + 2 uM doxorubicin) was 20.2% (inactive). Besides, the figures for the inhibition in test [5] and in test [6] were 2% (inactive) and 1.82% (inactive), respectively.
